Compound activity from PubChem BioAssay.
A selection: hits, their analogues and other compounds. The true share with any hit is near 4.2%.
M18AAP inhibitor = PfM18AAP inhibitors, malaria aminopeptidase, primary screen, biochemical, QFRET, recombinant enzyme | M18 aspartyl aminopeptidase (Plasmodium falciparum 3D7) | H-Glu-NHMec fluorogenic cleavage | inhibition, % at 7.35 µM | 290,000 compounds, 1.2% hits;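 active = inhibition above the campaign mean inhibition over all tested compounds plus 3 SD, cut at about 28% in these data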
SENP1 inh = human SENP1 catalytic domain inhibitors, primary screen, biochemical, FRET, uHTS; 360,000 compounds, 0.21% hits; recombinant SENP1 catalytic domain, CyPet-SUMO1-YPet FRET cleavage; Sentrin-specific protease 1 (Homo sapiens), Q9P0U3; AID 624204, 2012; inhibition, % at 10 µM;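 active = inhibition at least 30% at 10 µM, raw YFP signal under a set limit, fluorescence ratio 0.5 to 1.5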
Target sequence (Q9P0U3 419-644 limits assumed): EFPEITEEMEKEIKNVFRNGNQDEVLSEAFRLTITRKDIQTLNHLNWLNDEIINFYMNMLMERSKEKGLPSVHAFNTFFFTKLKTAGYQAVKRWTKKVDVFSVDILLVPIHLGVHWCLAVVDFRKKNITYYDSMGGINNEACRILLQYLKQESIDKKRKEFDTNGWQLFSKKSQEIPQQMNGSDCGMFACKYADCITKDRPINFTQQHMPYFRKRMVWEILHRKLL
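Material – human SENP1 catalytic domain · Input – SENP1 enzyme, 20 pM final · Compound dosing – single concentration of 10 µM compound, 0.5% DMSO final · Timing – enzyme reaction for 50 min at room temperature, dark · Measured by – FRET fluorescence in CFP and YFP emission channels · Control set – no-enzyme wells low, DMSO-plus-enzyme wells high control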
HDAC3 inh = HDAC3 deacetylase inhibitors, primary screen, biochemical, fluorescence, cell-free homogeneous; 320,000 compounds, 0.15% hits; Histone deacetylase 3 (Homo sapiens), O15379; inhibition, % at 8.3 µM; recombinant HDAC3, fluorogenic peptide/trypsin coupled; in the data active = inhibition above about 26%, passing the limit was not always enough; inconclusive = no clear call, values can overlap the other calls
Target sequence (O15379 whole entry, looked up): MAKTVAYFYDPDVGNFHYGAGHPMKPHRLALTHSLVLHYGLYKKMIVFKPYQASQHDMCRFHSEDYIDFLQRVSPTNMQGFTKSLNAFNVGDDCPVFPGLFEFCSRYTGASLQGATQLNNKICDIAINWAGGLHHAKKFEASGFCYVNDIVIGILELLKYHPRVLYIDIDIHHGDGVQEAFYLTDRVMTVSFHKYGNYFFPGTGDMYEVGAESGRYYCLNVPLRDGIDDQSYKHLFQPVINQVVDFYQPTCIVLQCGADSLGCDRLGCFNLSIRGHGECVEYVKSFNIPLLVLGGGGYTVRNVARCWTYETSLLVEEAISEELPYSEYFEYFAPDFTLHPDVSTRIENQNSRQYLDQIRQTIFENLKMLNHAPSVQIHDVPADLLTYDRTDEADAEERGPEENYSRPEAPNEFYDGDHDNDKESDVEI
Fh CTSL1 inh = Fasciola hepatica cathepsin L1 inhibitors, primary screen, counter-screen for PFM18AAP inhibitor project, biochemical, QFRET, fluorogenic peptide substrate; inhibition, % at 5.96 µM; 300,000 compounds, 0.49% hits; recombinant F. hepatica cathepsin L1, Z-Leu-Arg-MCA fluorescence;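 active = inhibition above the mean of all tested compounds plus 3 SD, set per screening campaign, cut at about 17% in these data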
AHR act = AHR activators, primary screen, cell-based, luminescence, luciferase reporter, human; 320,000 compounds, 2.5% hits; Aryl hydrocarbon receptor (Homo sapiens), P35869; AHR-responsive luciferase reporter cells; activation, % at 5 µM; AID 2796, 2010; in the data active = activation above about 47%
GAA850 FXN act = FXN promoter activators, primary screen, cell-based, luciferase luminescence, HEK293 lucGAA850. HEK293 lucGAA850 FXN promoter luciferase reporter, 24 h; percent of 10 µM SAHA response. activation, % at 6 µM. 360,000 compounds, 0.56% hits. AID 540364, 2011;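 active = activation above the average of all compounds screened plus 3 SD, cutoff fixed separately per campaign, cut at about 7.5% in these data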
GAA30 counter = GAA30 FXN promoter activators, confirmation, counter-screen for GAA850 frataxin promoter activator project, cell-based, luminescence, HEK293, lucGAA30, triplicate; activation, % at 6 µM; 1,900 compounds, 66% hits; shares compounds with GAA850 FXN act; AID 588350, 2011; HEK293 lucGAA30 FXN promoter luciferase, 24 h; DMSO = 0%, 5 µM ipriflavone = 100%;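 active = mean activation above the mean of solvent-only control wells plus 3 SD, cut at about 22% in these data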;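 note: counterscreen of GAA850 promoter hits where activity marks nonselective or luminescence artifacts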
FXN GAA850 conf = FXN GAA850 promoter activators in reporter cells, confirmation, cell-based, luminescence, HEK293 lucGAA850, triplicate. shares compounds with GAA850 FXN act. AID 588351, 2011. activation, % at 6 µM. HEK293 lucGAA850 FXN promoter luciferase reporter, 24 h; 100% = activation by SAHA. 1,900 compounds, 86% hits;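 active = mean activation above a set limit taken from the primary screen, cut at about 8% in these data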
Large screens that a line does not name were inactive (follow-up assays come after a bar, where shown).

COC(=O)[C@@H](NCc1cccc(CN[C@H](C(=O)OC)c2ccccc2)c1)c1ccccc1	none
O=c1oc(-c2ccc(O)c(O)c2)cc2cccc(O)c12	GAA850 FXN act 13 (no result: M18AAP inhibitor, HDAC3 inh, Fh CTSL1 inh) | GAA30 counter 129 | FXN GAA850 conf 46
CCOC(=O)c1c(CSc2ccsc2)n(C)c2cc(Br)c(O)c(CN(C)C)c12	GAA850 FXN act 7.8 | GAA30 counter inactive | FXN GAA850 conf inactive
COc1cccc2sc(N(C)c3ccccc3)nc12	GAA850 FXN act 7.7 | GAA30 counter 107 | FXN GAA850 conf 31
Cc1c(C(=O)Nc2ccccc2)csc1-c1ccccc1	GAA850 FXN act 8.5 | GAA30 counter 112.5 | FXN GAA850 conf 28.6
OC[C@H]1O[C@@H](n2cnc3c(NC4CCCC4)nc(Cl)nc32)[C@H](O)[C@@H]1O	GAA850 FXN act 8.5 (no result: M18AAP inhibitor) | GAA30 counter 31 | FXN GAA850 conf 18
Cc1ccccc1SCC(=O)Nc1cc(C(F)(F)F)ccc1N1CCOCC1	none (no result: M18AAP inhibitor)
Cc1cc(NC(=O)c2coc(=O)c(Br)c2)ccc1C(C)C	GAA850 FXN act 8.4 | GAA30 counter 89 | FXN GAA850 conf 50
C=CCn1cccc(C(=O)Nc2ccc(N(C)C)cc2)c1=O	none
Clc1ccc(-c2nnc(-c3ccccc3)c(N3CCSCC3)n2)cc1	none
COc1ccc(NC(=O)c2sc3nc(N4CCCC4)c4c(c3c2N)CC(C)(C)OC4)cc1	none
COc1cc(C(=O)NCCSc2ccc(F)cc2)cc(OC)c1OC	none
COc1cc(-c2cnc3c(NC=O)cc(-c4ccc(N5CCN(C)CC5)cc4)cn23)cc(OC)c1OC	GAA850 FXN act 11 (no result: M18AAP inhibitor, HDAC3 inh, Fh CTSL1 inh, AHR act) | GAA30 counter 109 | FXN GAA850 conf 51
CCC1(c2ccc(F)cc2)NC(=O)N(CC(=O)NC2CCCCCC2)C1=O (centres undefined)	none (no result: M18AAP inhibitor, Fh CTSL1 inh)
COc1ccc(Cl)cc1CC1(C)C(=O)Nc2ccc(S(=O)(=O)NC3CCCCC3)cc21 (centres undefined)	GAA850 FXN act 16 (no result: M18AAP inhibitor, HDAC3 inh, Fh CTSL1 inh, AHR act) | GAA30 counter inactive | FXN GAA850 conf 13
CCOC(=O)c1ccc(NC(=O)c2nc(S(=O)(=O)Cc3ccccc3)ncc2Cl)cc1	GAA850 FXN act 16 | GAA30 counter inactive | FXN GAA850 conf inactive
O=C(Nc1ccc(Cc2ccc(NC(=O)Nc3cccnc3)cc2)cc1)Nc1cccnc1	none (no result: M18AAP inhibitor, HDAC3 inh, Fh CTSL1 inh, AHR act)
O=C(c1[nH]c(C(F)(F)F)nc1-c1ccccc1)N1CCN(c2ncccn2)CC1	none (no result: M18AAP inhibitor, HDAC3 inh, Fh CTSL1 inh, AHR act, GAA850 FXN act)
COc1cc(OC)cc(-c2nc3ccccc3c(=O)n2OC(=O)c2ccc(C)c(C)c2)c1	none
C=CCn1c(SC(C)C(=O)NCCC2=CCCCC2)nc2ccccc2c1=O (centres undefined)	GAA850 FXN act 10 | GAA30 counter inactive | FXN GAA850 conf 9.5
Cc1oc(=O)c(NC(=O)c2ccc(Cl)cc2)cc1C(=O)c1ccccc1	Fh CTSL1 inh 19.5, GAA850 FXN act 12.2 | GAA30 counter inactive | FXN GAA850 conf 8.9
CCc1ccc(C(=O)NC(CC(C)C)C(=O)O)cc1 (centres undefined)	GAA850 FXN act 20 | GAA30 counter inactive | FXN GAA850 conf inactive
COc1ccc(C2CC(c3cccs3)=NN2C(=O)CSc2nc3ccccc3s2)cc1 (centres undefined)	none
C=C(C)C(=O)Oc1ccc(N=Nc2ccc(C)cc2)ccc1=O	SENP1 inh 34, GAA850 FXN act 11 (no result: M18AAP inhibitor, HDAC3 inh, Fh CTSL1 inh, AHR act) | GAA30 counter 59 | FXN GAA850 conf 40
CC(=O)Nc1cccc(C(=O)OCc2csc(CC(=O)Nc3ccccc3C)n2)c1	none (no result: M18AAP inhibitor, Fh CTSL1 inh)
Cc1cc(Cl)ccc1OCC(=O)N1CCCN(C(=O)COc2ccc(Cl)cc2C)CC1	GAA850 FXN act 9.4 | GAA30 counter inactive | FXN GAA850 conf inactive
COc1ccc(NC(=O)Nc2nnc([C@@H]3C[C@H](O)[C@@H](CO)O3)s2)cc1	none (no result: M18AAP inhibitor, HDAC3 inh, Fh CTSL1 inh, AHR act)
Cc1nc2ccc(NS(=O)(=O)c3ccc(F)cc3)cc2s1	none
COc1ccc(CCNC(=O)c2cc(-c3ccco3)on2)cc1OC	GAA850 FXN act 13 | GAA30 counter 77 | FXN GAA850 conf 34
COc1ccc(Br)cc1CNc1ccc2[nH]c(=O)[nH]c2c1	none
COc1ccc(CCN2C(=O)c3[nH]nc(-c4ccccc4O)c3C2c2ccccc2)cc1OC (centres undefined)	GAA850 FXN act 13.3 | GAA30 counter inactive | FXN GAA850 conf 8.9
CCOC(=O)c1c(CSc2ccc(C)cc2)n(C)c2cc(Br)c(O)c(CN(C)C)c12	GAA850 FXN act 11 | GAA30 counter inactive | FXN GAA850 conf 15
CN(C)CCNC(=O)c1cc2c(s1)-c1ccccc1OC2	none
CC(=O)N(C)c1ccc(OCC(O)Cn2c3ccc(Cl)cc3c3cc(Cl)ccc32)cc1 (centres undefined)	HDAC3 inh inconclusive, GAA850 FXN act 10 | GAA30 counter inactive | FXN GAA850 conf 11
O=C(OCCOc1ccccc1)c1cc(S(=O)(=O)N2CCOCC2)c(Cl)cc1Cl	none (no result: M18AAP inhibitor, HDAC3 inh, Fh CTSL1 inh, AHR act)
COc1ccc(OC(F)(F)F)cc1CC1(C)C(=O)Nc2ccc(-c3ccsc3)cc21 (centres undefined)	GAA850 FXN act 13 (no result: M18AAP inhibitor, HDAC3 inh, Fh CTSL1 inh, AHR act) | GAA30 counter inactive | FXN GAA850 conf 9.0
COc1ccc(-c2oc3c(c2C(=O)OCCO)C(OCCCO)CCC3)cc1 (centres undefined)	none (no result: M18AAP inhibitor, HDAC3 inh, Fh CTSL1 inh, AHR act, GAA850 FXN act)
O=C(Nc1ccc(Cl)cc1)c1nc[nH]c1C(=O)N1CCN(c2ccccc2)CC1	none (no result: M18AAP inhibitor, Fh CTSL1 inh)
COc1cc(C2Nc3ccc4ncccc4c3C3=C2C(=O)CC(C)(C)C3)cc(OC)c1O (centres undefined)	none
C[C@H](CO)N1C[C@H](C)[C@H](CN(C)Cc2ccncc2)Oc2ncc(Br)cc2C1=O	none (no result: M18AAP inhibitor, HDAC3 inh, Fh CTSL1 inh, AHR act)
COc1ccc(C2=Nn3c(nnc3-c3cccnc3)SC2)cc1OC	GAA850 FXN act 15 (no result: M18AAP inhibitor) | GAA30 counter 31 | FXN GAA850 conf 20
O=C(NCCc1ccccc1)c1cc(-c2ccco2)on1	GAA850 FXN act 13 | GAA30 counter 153 | FXN GAA850 conf 54
CNc1ccc(C(=O)OCC(=O)NC(=O)NC2CCCC2)cc1[N+](=O)[O-]	none (no result: M18AAP inhibitor, Fh CTSL1 inh)
COc1cc(/C=N/NC(=S)Nc2cccc(C(=O)O)c2)ccc1O	none
Cc1cc(C(=O)Nc2sc(C)c(-c3ccc(F)cc3)c2C(N)=O)no1	GAA850 FXN act 8.4 | GAA30 counter 105.8 | FXN GAA850 conf 31.0
